Laboratory results from the RNAGym collection of RNA variant scans (doi:10.1126/science.aae0568).
Fewer inactive variants are shown than the library holds.

B1: tRNA (parent)
chain: GUUCCGUUGGCGUAAUGGUAACGCGUCUCCCUCCUAAGGAGAAGACUGCGGGUUCGAGUCCCGUACGGAACG

Variants of: B1
Assay: yeast fitness relative to wild type (ratio to wild type); higher = fitter; tRNA-Arg(CCU), competitive growth, 37 C, YPD
How it was run: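 Changes in genotype frequencies gave Darwinian fitness relative to wild type. Frequencies were read by 100-nucleotide paired-end sequencing of gene amplicons before and after pooled Saccharomyces cerevisiae strains, carrying tRNA-Arg(CCU) gene variants at the native locus, were competed in YPD at 37°C for 24 hours in six replicates. A genotype was kept only with ≥ 100 starting reads, and estimates < 0.5 were set to 0.5.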

Row | Variant | yeast fitness
1 | U8A U28A C31G G44A G51C A65G | ≤ 0.5
2 | U8A G18A C30A U32A U35A G67A | ≤ 0.5
3 | U8C C24A U35G G52A U64A | ≤ 0.5
4 | U8A G18A C30A U32A U35G C66U A69U | ≤ 0.5
5 | U8G U13G G23C A40C G63A | ≤ 0.5
6 | U8A G9C U54A | ≤ 0.5
7 | U8A C27A G68C | ≤ 0.5
8 | U8C G9A A20C A70U | ≤ 0.5
9 | U8G G18C A37G A40G | 0.546
10 | U8A G9C G38A A40C U59C | 0.638
11 | U8A G10A G58C A69U | ≤ 0.5
12 | U8A G18A G25A C33U G51A G56A | 0.614
13 | G9A A15C G58C | 0.581
14 | U8G C49G U53C C60A | ≤ 0.5
15 | U8C G10A G67C | 0.592
16 | U8C U26A A43U A70U | 0.675
17 | U8G G50C | ≤ 0.5
18 | U8C G50C | 0.663
19 | U8G G10C | ≤ 0.5
20 | U8C G68A | 0.741
21 | U8C A21U C34A A40C G67A | ≤ 0.5
22 | U8G U13A C30U G39C | ≤ 0.5
23 | U7G U28C | 0.808
24 | U8G C30U C31G C66G | ≤ 0.5

Row | Variant | yeast fitness
25 | U7G U32A U35C C61G | ≤ 0.5
26 | U8A G39C A57G A65G | ≤ 0.5
27 | U8A C29A A43G A57U | ≤ 0.5
28 | U8A G17A C62G | ≤ 0.5
29 | U8C A36U G50C | ≤ 0.5
30 | G9A A14C C22G U54C C66U | ≤ 0.5
31 | U8A C11A A36G C61G | ≤ 0.5
32 | U8G A14U G39A C55G | ≤ 0.5
33 | U8C C27G A42G C60U U64A C66A G68A A69G | 0.543
34 | U8G A20U A36G | 0.635
35 | U8C C31U C46A C49A | ≤ 0.5
36 | U8C A40G A43C | 0.732
37 | U8A C34G A65U C66A | ≤ 0.5
38 | G9A A36U C46U | ≤ 0.5
39 | G9A A15U U59A A65C | 0.654
40 | U8A A14G C31U G58A C61G C66U | ≤ 0.5
41 | U8A U32G A37G | ≤ 0.5
42 | U7G U13A | 0.898
43 | U8C C61A | 0.763
44 | U8C C61U | 0.942
45 | U8G A14G G18A U47A | ≤ 0.5
46 | U8A A36U C55G G58A U59C A69C | ≤ 0.5
47 | U8G C30A G50C C62U G67U | ≤ 0.5
48 | U8A A15U C29G G41A C49G A57G | ≤ 0.5

Row | Variant | yeast fitness
49 | G9A A36G G50C U64C | 0.645
50 | G9A A45G G50C A69C | ≤ 0.5
51 | U8C U16A A21G | ≤ 0.5
52 | G9A A43C | 1.07
53 | G9A A43U | 1.08
54 | G9A C11A A20U G23A G51A | ≤ 0.5
55 | U8C A45C | 0.802
56 | U8A C31G A57C C61U | 0.506
57 | U8A C34U | 0.508
58 | U8C G9A U13A A15G A37U | 0.549
59 | U8C C34G G48C U59C C60A A65G | ≤ 0.5
60 | U8G C34G C55G C62A G68A | ≤ 0.5
61 | U8A C24A C30U C31U G48C C66U | ≤ 0.5
62 | U8A U26C G52C | ≤ 0.5
63 | U8C C27G C29A | ≤ 0.5
64 | U8C C27A G52A C62G A69G | ≤ 0.5
65 | U8A C22U A43G C66A | ≤ 0.5
66 | U8C A21U C30G G58C | ≤ 0.5
67 | U8G G10C A20G G58A | ≤ 0.5
68 | U7G U19C | 0.767
69 | G9A A36U G39A G67A | ≤ 0.5
70 | G9A A65G C66U | 0.815
71 | U8C C31G G51A G68C | ≤ 0.5
72 | U8A U13A A20C A21U A42U | ≤ 0.5

Row | Variant | yeast fitness
73 | U8C G12C C61A G67A | ≤ 0.5
74 | U8A C11U | 0.633
75 | U8G G17A C24G | ≤ 0.5
76 | U8C G39C G68A | ≤ 0.5
77 | U8A G10C C11U C24U A42C U47C G68C | ≤ 0.5
78 | U8G A42U A43C | 0.51
79 | U8C C27U C34G C60A | 0.503
80 | U8C C49G C62A | ≤ 0.5
81 | U8G A37U G63C | ≤ 0.5
82 | G9A A69G | 0.953
83 | G9A A69U | 1.04
84 | U7G U19A C22G C24G A40G C55G G68C | ≤ 0.5
85 | U8A G44A G67C | ≤ 0.5
86 | U8G A14G G25A A36G A42U G68C | ≤ 0.5
87 | U8G C24G U47C C61G | ≤ 0.5
88 | G9A A14U C46G C55U A69C | ≤ 0.5
89 | U8C C22U U32C C46G U53G G68C | ≤ 0.5
90 | U8A G18C G48C A65G | ≤ 0.5
91 | U8G C24G G41A A65G | ≤ 0.5
92 | U8C C31G A42G | 0.624
93 | U8A U53A | ≤ 0.5
94 | U8A C24A A70U | ≤ 0.5
95 | G9A A42C C66U | 0.543
96 | U7G U59G | 0.705

Row | Variant | yeast fitness
97 | G9A C11G C22U A40G A42G | ≤ 0.5
98 | U8A G12C U47C | ≤ 0.5
99 | G9A A14G C60U C62U | ≤ 0.5
100 | U8C C22U G23C C33G C49U | ≤ 0.5
101 | U8C C22G C49U A69U | 0.573
102 | U8C G12C C55U A70C | 0.542
103 | G9A A20G C30U | 0.71
104 | U8A C49G A57C | ≤ 0.5
105 | U8C A14C G18A C31U | ≤ 0.5
106 | U8G C29G A40U C61U A69C | 0.648
107 | U8A C31G A42G G52C | ≤ 0.5
108 | U8C C34U | 0.728
109 | G9A A14C U35C | ≤ 0.5
110 | U8A C22U G38C C49G | 0.602
111 | U8C A42C | 0.857
112 | U8C C29A C34G A36G A40C U47A U64C | ≤ 0.5
113 | U8C U32G G50A A69U | 0.557
114 | U8A G25A C29G A37C | 0.646
115 | U8A C61A | 0.753
116 | U8C C27A U47A G56C A69C | ≤ 0.5
117 | U8C C22G C30G | ≤ 0.5
118 | U8C C11A U54C | ≤ 0.5
119 | U8C G12C C62U | 0.587
120 | U8C C29A U54A | ≤ 0.5

Row | Variant | yeast fitness
121 | U8A C30G G56C A57G G68A A69C | ≤ 0.5
122 | U8A G12A C62U | ≤ 0.5
123 | U8A G12A A21G | ≤ 0.5
124 | U8A C24A U28C C61U U64A A69G | ≤ 0.5
125 | U8C C11U C24G A45C | 0.629
126 | G9A A65U | 0.93
127 | U8C U19C | 0.978
128 | U8C C11U C29A | ≤ 0.5
129 | U8C G12A A21C | ≤ 0.5
130 | U8A G12A A14C C31A G41C C49A G56A | 0.563
131 | U8A U16G C30U C33G A37C A43G | ≤ 0.5
132 | U8A U35C A42C G67A | 0.568
133 | U8C G10C G23C C29G G51A | 0.72
134 | U8C G41C | 0.88
135 | U8A G10U C22U A37G | 0.511
136 | U8A C29U C34U G58C | ≤ 0.5
137 | U8C A21U U32A C55G | 0.517
138 | U8C G12C | 0.853
139 | U8C G10A G51A G58A | ≤ 0.5
140 | U8A G23A C30G U59A A70C | ≤ 0.5
141 | U8C G48A C55A G58C | ≤ 0.5
142 | U8G A69U | 0.575
143 | U8C A43C C66G | ≤ 0.5
144 | U8A C24G A40G C49U G56C | ≤ 0.5

Row | Variant | yeast fitness
145 | U8C C24U A42U G52C | ≤ 0.5
146 | U8C U19C C55G A70C | ≤ 0.5
147 | G9A C11A A14C U16A C31A C62U | ≤ 0.5
148 | U8C A70G | 0.971
149 | U8G G48A C49G | ≤ 0.5
150 | U8A C11G C34G C60G A65U | ≤ 0.5
151 | U8C A15G | 0.969
152 | U8A A14C C31A | 0.571
153 | U8C U32C | 0.81
154 | U8A U19C G48C U59A C61U C66U | ≤ 0.5
155 | U8A A14C | 0.692
156 | U8A A14G | 0.632
157 | U7G U26C C49G | ≤ 0.5
158 | U8A G10A G39A | 0.626
159 | U8A C11A G56C | ≤ 0.5
160 | G9A A21U | 0.693
161 | G9A A21G | 1.05
162 | G9A A57G | 0.933
163 | U8A A14C C31A G41C C49A | 0.562
164 | U8C C30U U47A G67C | ≤ 0.5
165 | U8C U16C A20C C24G C55A | 0.729
166 | U8C G9A C22G U32G G51C U64A C66U A69C | ≤ 0.5
167 | U8C U13G C22U C49U A65U | ≤ 0.5
